Reference: ChEMBL document CHEMBL1154414, “In vitro and in vivo activities of T-705 against arenavirus and bunyavirus infections” (Antimicrob Agents Chemother, 2007)

Columns and labels:
Punta Toro virus [1] = assay: Antiviral activity against 5000 PFU Punta Toro virus Adames infected C57BL/6 mouse assessed as mean serum ALT levels at 10 mg/kg, po twice daily administered 24 hrs post viral challenge measured on day 3 of viral infection; type: functional
Outline: (§1)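 C57BL/6 mice received subcutaneous PTV, then oral gavage twice daily for 5–7 days. T-705 was given in 0.4% CMC and ribavirin in saline. Five mice per group (10 placebo) were killed on day 3 or 4, and serum was collected. ALT activity was measured by kinetic assay. Three sham-infected mice set baselines.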

Punta Toro virus [2] = assay: Antiviral activity against Punta Toro virus Adames infected Syrian golden hamster assessed as mean serum ALT levels at 30 mg/kg, po twice daily administered 4 hrs before viral challenge measured on day 4 of viral infection; type: functional
Outline: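 Hamsters were challenged subcutaneously with 50 PFU and dosed twice daily by oral gavage in 0.4% CMC. Five per group were sacrificed on day 3 or 4. Livers were scored 0-4 for icterus, and serum ALT was measured by kinetic assay against three sham-infected baseline animals.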

Pichinde virus [3] = assay: Antiviral activity against Pichinde virus An 4763 infected Syrian golden hamster assessed as mean viral titer per 0.1 mL of serum at 20 mg/kg, po twice daily for 7 days administered 24 hrs post viral-challenge; type: functional
Outline: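 Hamsters (groups of 15, placebo 25-30) were dosed orally by gavage twice daily (drug suspended in 0.4% CMC) after bilateral intraperitoneal challenge with 65 PFU. Five per group were killed on day 7. Liver homogenate or serum was serially diluted onto triplicate B-SC-1 wells, CPE was read at 6-8 days, and the 50% endpoint was taken. Range was 2.8-9.5 log10 CCID50/0.1 g or 0.1 ml, with undetectable assigned <2.8.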

Punta Toro virus [4] = assay: Antiviral activity against 500 PFU Punta Toro virus Adames infected C57BL/6 mouse assessed as protection against viral infection at 75 mg/kg, po twice daily for 5 to 7 days; type: functional
Outline: (§2)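 PTV was inoculated subcutaneously into mice in groups of 15 (25–30 placebo). Dosing was by oral gavage twice daily for 5–7 days, with T-705 suspended in 0.4% CMC and ribavirin in saline. Remaining animals were observed 21–28 days for survival and day of death. Test doses had first been checked for tolerance in uninfected animals.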

Punta Toro virus [5] = assay: Antiviral activity against Punta Toro virus Adames infected Syrian golden hamster assessed as mean viral titer per 0.1 g of liver at 15 mg/kg, po twice daily administered 4 hrs before viral challenge measured on day 4 of viral infection; type: functional
Punta Toro virus [6] = assay: Antiviral activity against Punta Toro virus Adames infected Syrian golden hamster assessed as animals with detectable virus level in liver at 15 mg/kg, po twice daily administered 4 hrs before viral challenge measured on day 4 of viral infection; type: functional
Punta Toro virus [7] = assay: Antiviral activity against 500 PFU Punta Toro virus Adames infected C57BL/6 mouse assessed as animals with detectable virus level in serum at 30 mg/kg, po twice daily administered 4 hrs before viral challenge measured on day 3 of viral infection; type: functional
Outline: (§3)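 T-705 was suspended in 0.4% carboxymethylcellulose and given by oral gavage twice daily. Mice were infected subcutaneously with PTV. Five mice per group (10 placebo) were sacrificed on day 3 or 4. Liver homogenate or serum was serially diluted onto triplicate LLC-MK2 monolayers, and CPE was read at 6–8 days. The detection limit was 2.8 log10 CCID50 per 0.1 g liver or 0.1 ml serum.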

Punta Toro virus [8] = assay: Antiviral activity against 500 PFU Punta Toro virus Adames infected C57BL/6 mouse assessed as mean serum ALT levels at 5 mg/kg, po twice daily administered 4 hrs before viral challenge measured on day 3 of viral infection; type: functional; outline: as §1
Punta Toro virus [9] = assay: Antiviral activity against 5000 PFU Punta Toro virus Adames infected C57BL/6 mouse assessed as survival at 10 mg/kg, po twice daily for 5 days administered 24 hrs post viral challenge; type: functional; outline: as §2
Punta Toro virus [10] = assay: Antiviral activity against Punta Toro virus Adames infected Syrian golden hamster assessed as survival at 60 mg/kg, po twice daily for 6 days administered 4 hrs before viral challenge; type: functional
Punta Toro virus [11] = assay: Antiviral activity against 500 PFU Punta Toro virus Adames infected C57BL/6 mouse assessed as mean viral titer per 0.1 g of liver at 50 mg/kg, po administered 4 hrs before viral challenge measured on day 4 of viral infection; type: functional
Outline: (§4)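 Mice were infected subcutaneously with PTV and dosed by oral gavage twice daily; 5 per group (10 placebo) were killed on day 3 or 4. Liver homogenate or serum was serially diluted onto triplicate LLC-MK2 monolayers, and CPE was read 6–8 days later. 50% endpoints gave log10 CCID50 per 0.1 g liver or 0.1 ml serum. Detection range was 2.8–9.5; undetectable samples were assigned <2.8.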

Punta Toro virus [12] = assay: Antiviral activity against 500 PFU Punta Toro virus Adames infected C57BL/6 mouse assessed as mean viral titer per 0.1 g of liver at 25 mg/kg, po administered 4 hrs before viral challenge measured on day 4 of viral infection; type: functional; outline: as §4
Enterovirus C = assay: Antiviral activity against Poliovirus; type: functional, organism-based
Pichinde virus [13] = assay: Antiviral activity against Pichinde virus An 4763 assessed as reduction of 1 log10 unit viral titer yields after 7 to 8 days; type: functional
Pichinde virus [14] = assay: Antiviral activity against Pichinde virus An 4763 infected Syrian golden hamster assessed as […] survival administered po twice daily for 7 days administered 4 hrs before viral-challenge; type: functional, organism-based
Pichinde virus [15] = assay: Antiviral activity against Pichinde virus An 4763 infected Syrian golden hamster assessed as animals with detectable virus level in liver at 60 mg/kg, po twice daily for 7 days administered 4 hrs before viral-challenge measured on day 7 of viral infection; type: functional
Pichinde virus [16] = assay: Antiviral activity against Pichinde virus An 4763 infected Syrian golden hamster assessed as animals with detectable virus level in liver at 15 mg/kg, po twice daily for 7 days administered 4 hrs before viral-challenge measured on day 7 of viral infection; type: functional
Pichinde virus [17] = assay: Antiviral activity against Pichinde virus An 4763 infected Syrian golden hamster assessed as mean serum ALT levels at 60 mg/kg, po twice daily for 7 days administered 4 hrs before viral-challenge measured on day 7 of viral infection; type: functional
Punta Toro virus [18] = assay: Antiviral activity against 500 PFU Punta Toro virus Adames infected C57BL/6 mouse assessed as mean serum ALT levels at 200 mg/kg, po twice daily administered 4 hrs before viral challenge measured on day 4 of viral infection; type: functional
Outline: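 Subcutaneous PTV infection was followed by oral gavage twice daily with drug suspended in 0.4% CMC. Serum was collected from 5 sacrificed mice per group (10 placebo) on day 3 or 4. ALT activity was measured by kinetic assay, and sham-infected mice set the baselines.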

Punta Toro virus [19] = assay: Antiviral activity against 500 PFU Punta Toro virus Adames infected C57BL/6 mouse assessed as mean day of death at 5 mg/kg, po twice daily for 5 days administered 4 hrs before viral challenge; type: functional
Outline: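 Groups of 15 mice (25–30 placebo) were inoculated subcutaneously with PTV. Drug in 0.4% carboxymethylcellulose was given by oral gavage twice daily.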

Punta Toro virus [20] = assay: Antiviral activity against 500 PFU Punta Toro virus Adames infected C57BL/6 mouse assessed as mean viral titer per 0.1 g of liver at 10 mg/kg, po twice daily administered 4 hrs before viral challenge measured on day 3 of viral infection; type: functional; outline: as §4
Punta Toro virus [21] = assay: Antiviral activity against 500 PFU Punta Toro virus Adames infected C57BL/6 mouse assessed as animals with detectable virus level in liver at 30 mg/kg, po twice daily administered 4 hrs before viral challenge measured on day 3 of viral infection; type: functional; outline: as §3

NC(=O)c1ncn([C@@H]2O[C@H](CO)[C@@H](O)[C@H]2O)n1 [RIBAVIRIN]
Activity (Punta Toro virus [1]): 1515 IU/L
Activity (Punta Toro virus [2]): 13 IU/L
log10CCID50 (Pichinde virus [3]): <5.1
Activity (Punta Toro virus [4]): 100%

NC(=O)c1nc(F)cnc1O [FAVIPIRAVIR]
log10CCID50 (Punta Toro virus [5]): >6.9
Activity (Punta Toro virus [6]): 100%
Activity (Punta Toro virus [7]): 80%
Activity (Punta Toro virus [8]): 2461 IU/L
Activity (Punta Toro virus [1]): 2274 IU/L
survival at 10 mg/kg (Punta Toro virus [9]): 40%
survival at 60 mg/kg (Punta Toro virus [10]): 90%
log10CCID50 (Punta Toro virus [11]): <2.8
log10CCID50 (Punta Toro virus [12]): <2.8
EC50 (Enterovirus C): 31 µM
Activity (Punta Toro virus [2]): 25 IU/L
EC90 (Pichinde virus [13]): 19 µM
Activity (Pichinde virus [14]): Dose-dependent effect
Activity (Pichinde virus [15]): 0%
Activity (Pichinde virus [16]): 100%
Activity (Pichinde virus [17]): 23 IU/L
log10CCID50 (Pichinde virus [3]): >9
Activity (Punta Toro virus [18]): 37 IU/L
Activity (Punta Toro virus [19]): 4.9 days
log10CCID50 (Punta Toro virus [20]): <2.8
Activity (Punta Toro virus [21]): 0%
